Residues, ends and D or L forms follow the SMILES beside them. *: point of attachment. X2 = CC(=O)O[C@@]12CO[C@@H]1C[C@H](O)[C@@]1(C)C(=O)[C@H](O)C3=C(C)[C@@H](OC(=O)[C@H](OC(=O)OCc4ccc(N*)cc4)[C@@H](NC(=O)OC(C)(C)C(F)(F)F)c4ccccc4)C[C@@](O)([C@@H](OC(=O)c4cccc(F)c4)[C@H]21)C3(C)C
Experiments:
[1] = Toxicity in BALB/c nude mouse xenografted with human HCT-116 cells assessed as necrosis in liver at 11.17 mg/kg, ip administered once for every 7 days for 14 days by H and E staining based assay; type: organism-based; settings: in vivo, 336 h, time 14 day
Outline: (§1)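 At the end of the 14-day ip xenograft study (HCT116, BALB/c nude), heart and liver were collected from vehicle and molar-equivalent dose groups. Tissues fixed in 10% formalin in PBS and stained with H&E. Liver examined at 400×, heart at 100×.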

HEK293 = assay: Cytotoxicity against HEK293 cells assessed as reduction in cell viability after 48 hrs by MTT assay; type: cell-based; settings: Homo sapiens, HEK293, 48 h
Outline: (§2)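 Cells seeded at 5000/well and precultured 1 day. HCT116 grown in McCoy's 5A + 10% FBS; SW620 and HEK293 in DMEM + 10% FBS; CCD18Co in DMEM + 15% FBS. Compounds from 0.1 M DMSO stocks were tested at 10^-10 to 10^-4 mol/L in sixplicate: HCT116 and HEK293 for 48 h, SW620 and CCD18Co for 72 h, at 37 °C, 5% CO2. MTT (5 mg/mL) added for 4 h, then A570 read; IC50 estimated.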

CCD-18Co = assay: Cytotoxicity against human CCD-18Co cells assessed as reduction in cell viability after 72 hrs by MTT assay; type: cell-based; outline: as §2
[2] = Toxicity in BALB/c nude mouse xenografted with human HCT-116 cells assessed as reduction in body weight at 11.1 mg/kg, ip administered once for every 7 days for 14 days relative to control; type: organism-based; parameters: scale not given: the % may be the effect or the level left; settings: in vivo, 336 h, time 14 day
Outline: (§3)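 HCT116 s.c. xenografts in male BALB/c nude mice, n = 6 per group. Dosing was ip once every 7 days for 2 weeks in DMSO/castor oil/ethanol/saline; vehicle controls got solvent. Body weight recorded every other day or every three days. Weight loss taken at day 14. Mean ± SD.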

HCT-116 [3] = assay: Antitumour activity against human HCT-116 cells xenografted in BALB/c nude mouse assessed as tumour growth inhibition at 22.2 mg/kg, ip administered once for every 7 days for 14 days relative to control; type: functional; settings: HCT-116, ip, 336 h, time 14 day, read-out: TGI
Outline: (§4)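 Male BALB/c nude mice received s.c. HCT116 cells (2 × 10^6 in 0.2 mL PBS). Once tumours reached 100-200 mm3, mice were randomized into groups of six. Dosing was ip, 0.1 mL/10 g, once every 7 days, in DMSO 0.5%/castor oil 5%/ethanol 5%/saline 89.5%; vehicle controls got solvent. Caliper volume V = L×W²×0.52 read every 2-3 days. Tumours excised and weighed on day 14.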

[4] = Toxicity in BALB/c nude mouse xenografted with human HCT-116 cells assessed as concentrated nucleus in liver at 11.17 mg/kg, ip administered once for every 7 days for 14 days by H and E staining based assay; type: organism-based; settings: in vivo, 336 h, time 14 day; outline: as §1
SW-620 = assay: Cytotoxicity against human SW-620 cells assessed as reduction in cell viability after 72 hrs by MTT assay; type: functional, cell-based; settings: SW-620, 72 h; outline: as §2
[5] = Half life in Sprague-Dawley rat plasma t 50 ug/ml up to 72 hrs by RP-HPLC analysis; type: ADME, cell-free; settings: dose 50 µg/ml
[6] = Toxicity in BALB/c nude mouse xenografted with human HCT-116 cells assessed as reduction in body weight at 22.2 mg/kg, ip administered once for every 7 days for 14 days relative to control; type: organism-based; parameters: scale not given: the % may be the effect or the level left; settings: in vivo, 336 h, time 14 day; outline: as §3
HCT-116 [7] = assay: Antitumour activity against human HCT-116 cells xenografted in BALB/c nude mouse assessed as tumour growth inhibition at 5.55 mg/kg, ip administered once for every 7 days for 14 days relative to control; type: functional; settings: HCT-116, ip, 336 h, time 14 day, read-out: TGI; outline: as §4
[8] = Half life of compound in PBS buffer at pH 7.4 at 50 ug/ml up to 72 hrs by RP-HPLC analysis; type: physicochemical; settings: dose 50 µg/ml
HCT-116 [9] = assay: Antitumour activity against human HCT-116 cells xenografted in BALB/c nude mouse assessed as tumour growth inhibition at 11.1 mg/kg, ip administered once for every 7 days for 14 days relative to control; type: functional; settings: HCT-116, ip, 336 h, time 14 day, read-out: TGI; outline: as §4
HCT-116 [10] = assay: Antitumour activity against human HCT-116 cells xenografted in ip dosed BALB/c nude mouse assessed as tumour growth inhibition administered once for every 7 days for 14 days; type: functional, organism-based; settings: time 14.0 day; outline: as §4
HCT-116 [11] = assay: Cytotoxicity against human HCT-116 cells assessed as reduction in cell viability after 48 hrs by MTT assay; type: functional, cell-based; settings: HCT-116, 48 h; outline: as §2
[12] = Toxicity in BALB/c nude mouse xenografted with human HCT-116 cells assessed as reduction in body weight at 5.5 mg/kg, ip administered once for every 7 days for 14 days relative to control; type: organism-based; parameters: scale not given: the % may be the effect or the level left; settings: in vivo, 336 h, time 14 day
Outline: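 HCT116 cells (2 × 10^6 in 0.2 mL PBS) inoculated subcutaneously into male BALB/c nude mice; at mean tumor volume 100-200 mm3, randomized, six mice per group. Dosed intraperitoneally once every 7 days in DMSO (0.5%)/castor oil (5%)/ethanol (5%)/saline (89.5%), 0.1 mL per 10 g; vehicle controls received solvent. Body weight monitored every other day or three days; mice weighed on day 14.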

[13] = Toxicity in BALB/c nude mouse xenografted with human HCT-116 cells assessed as inflammatory cell invasion in heart at 11.17 mg/kg, ip administered once for every 7 days for 14 days by H and E staining based assay; type: organism-based; settings: in vivo, 336 h, time 14 day; outline: as §1
[14] = Toxicity in BALB/c nude mouse xenografted with human HCT-116 cells assessed as disordered myocardial fiber in heart at 11.17 mg/kg, ip administered once for every 7 days for 14 days by H and E staining based assay; type: organism-based; settings: in vivo, 336 h, time 14 day; outline: as §1

half-life at 50 ug/ml [5]: 43.8 h | half-life at 50 ug/ml [8]: > 72 h
Structure (SMILES): CC[C@H](C)[C@H](NC(=O)CNC(=O)[C@H](CCC(N)=O)NC(=O)[C@@H]1CCCN1C(=O)CNC(C)=O)C(=O)N[C@@H](C)C(=O)N[C@@H](CCSC)C(=O)N[C@@H](CCC(N)=O)C(=O)N[C@@H](CC(C)C)C(=O)Nc1ccc(COC(=O)O[C@@H](C(=O)O[C@H]2C[C@@]3(O)[C@@H](OC(=O)c4cccc(F)c4)[C@@H]4[C@]5(OC(C)=O)CO[C@@H]5C[C@H](O)[C@@]4(C)C(=O)[C@H](O)C(=C2C)C3(C)C)[C@@H](NC(=O)OC(C)(C)C(F)(F)F)c2ccccc2)cc1 (Ac-GPQGIAMQL-X2)
Activity [1]: Non-Toxic | IC50 (HEK293): 86.8 µM | IC50 (CCD-18Co): > 200 µM | Activity [2]: 8.5% | inhibition in vivo at 22.2 mg/kg (HCT-116 [3]): 46.3% | Activity [4]: Non-Toxic | IC50 (SW-620): 6.59 µM | Activity [6]: 8.7% | inhibition in vivo at 5.55 mg/kg (HCT-116 [7]): 30.5% | inhibition in vivo at 11.1 mg/kg (HCT-116 [9]): 35.2% | TGI (HCT-116 [10]): Dose-dependent effect | IC50 (HCT-116 [11]): 0.0028 µM | Activity [12]: 4.6% | Activity [13]: Non-Toxic | Activity [14]: Non-Toxic

Source: ChEMBL document CHEMBL4680238, “Novel octapeptide-DTX prodrugs targeting MMP-7 as effective agents for the treatment of colorectal cancer with lower systemic toxicity” (Eur J Med Chem, 2020)
